Assay results reported in PubChem BioAssay.
Values without a mark were called inactive. Records with an inconclusive call do not appear. Active and inactive are the calls of the source.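 The calls were made as follows, unless noted: active = growth inhibition above 25% in both replicates, a cutoff set 3 SD above the mean; inconclusive = above 25% in only one replicate; inactive = the rest.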

Assays:
[1] = S. cerevisiae growth inhibition in permissive medium (OD615), pilot counter-assay for S. cerevisiae lifespan shortening project, permissive growth control (AID 705); settings: OD615, 24 h, at 10 µM, stronger effect = higher value
Summary of the method: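 System: Engineered DeaD yeast | Buffer or medium: SC raffinose/galactose permissive medium | Incubation: Cells pre-grown 4 h, then 24 h compound exposure, 30 °C humidified | Measured by: Absorbance (optical density) at 615 nm | Read-out: Reduction in yeast growth (OD615)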

[2] = S. cerevisiae growth inhibition in restrictive medium, OD615, pilot screen, restrictive growth control, yeast lifespan reduction project (AID 706;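 active = growth inhibition above a set limit, 3 SD over mean compound inhibition, in both replicates, cut at about 43% in these data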;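 also: modified DeaD lifespan yeast strain shifted to restrictive glucose medium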); settings: OD615, 48 h, at 10 µM, stronger effect = higher value
Summary of the method: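 Material: modified S. cerevisiae; Medium: glucose-based CSMM-D restrictive medium; Compound dosing: one concentration, 10 µM final, 0.25% DMSO; Incubation: 48 h compound exposure at 30 °C; Measured by: OD615.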

[3] = doxorubicin toxicity protection in MRP-1 cells – H69AR cells, CellTiter-Glo, duplicate, MRP-1 activator project, pilot screen (AID 807;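 active = viability increase at or above a cutoff of the median across tested compounds plus 3 SD, cut at about 8.5% in these data, passing the limit was not always enough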;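 also: compound pretreatment 18-22 h then 72 h combined with doxorubicin; 0% = doxorubicin alone and 100% = vehicle without doxorubicin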); settings: H69AR viability with doxorubicin, CellTiter-Glo luminescence; at 10 µM; stronger effect = higher value
[4] = viability of HCT116 without oncogenic beta-catenin – human colon tumor cells, pilot screen (AID 823;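 active = cell viability at or below a set limit in both duplicate runs, the limit being the all-compound median minus 4 SD, cut at about 23% in these data, passing the limit was not always enough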;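 also: 0% = wells killed by 20 µM Hyamine and 100% = untreated DMSO cell wells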); settings: HCT116 beta-catenin knockout viability, CellTiter-Glo, 60 h; at 10 µM; stronger effect = lower value
[5] = viability of PTEN-null HCT116 cells – cell-based, HCT116 clonal line, CellTiter-Glo, pilot screen (AID 824;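 active = viability at or below 27.92% in each of two runs, the all-compound median minus 4 SD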;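 also: 0% = 20 µM Hyamine control and 100% = vehicle cell control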); settings: HCT116 PTEN-deleted viability, 60 h, at 10 µM, stronger effect = lower value
[6] = RAM pathway blockade in budding yeast – dse1pr::URA3 reporter, 5-FOA selection, pilot screen (AID 869;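 active = inhibition over a set limit, the all-compound mean plus 3 SD, in both replicate runs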;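 also: 0% = DMSO wells with no growth and 100% = 10 µM 1-NA-PP1 with full growth; RAM network block rescues cells from 5-FOA so hits raise OD615 growth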); settings: S. cerevisiae dse1pr::URA3 5-FOA growth, OD615, 2 d; at 10 µM; stronger effect = higher value; strain carries analog-sensitive mutant Cbk1 kinase
[7] = RAM signaling pathway blockade in yeast – S. cerevisiae, Pdr1DBD-CYC8 efflux-inhibited sensitized strain, primary screen (AID 1298;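 active = RAM network inhibition above 8.4% in each of two replicates, 3 SD over the compound average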;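 also: 0% = DMSO untreated cells without growth and 100% = 10 µM 1-NA-PP1 full growth; higher means more yeast growth rescued from 5-FOA killing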); settings: S. cerevisiae cbk1-as DSE1-URA3 strain, 5-FOA growth OD615, 2 d; at 50 µM; stronger effect = higher value

Row | SMILES | growth inhibition [1] [%] | growth inhibition [2] [%] | viability increase [3] [%] | viability [4] | viability [5] | inhibition [6] [%] | RAM network inhibition [7] [%]
1 | Cn1c(=O)n(C)c2cc(S(=O)(=O)O)ccc21 | 5.19 | 4.85 | -1.08 | 97% | 95% | 1.38 | 0.76
2 | CCN1CCN(Cc2ccc(NC(=O)CC3Oc4ccc(C)cc4NC3=O)cc2)CC1 (stereo not drawn) | -3.29 | 1.68 | -0.91 | 93% | 101% | 0.29 | 2.33
3 | Cn1c(Cn2c(=O)sc3ccccc32)nnc1SCC(=O)NCc1ccc(F)cc1 | -13.5 | -17.4 | -1.09 | 104% | 95% | 3.3 | 2.63
4 | C/C(=C1/SC(N2CCOCC2)=NC1=O)c1ccc(Br)cc1 | -1.67 | 3.21 | -1.99 | 94.5% | 101% | 1.26 | 0.72
5 | Cc1cc(Nc2cccc(Cl)c2C)n2ncnc2n1 | -2.94 | -1.32 | -1.11 | 94.2% | 95% | 2.26 | 2.35
6 | CC1(C)CC(=O)N(CC(=O)O)c2ccccc2S1(=O)=O | -4.39 | 4.7 | -0.77 | 99.8% | 96.3% | 1.42 | 4.48
7 | Cc1sc2nc(SCC(=O)NCc3ccco3)n(C)c(=O)c2c1C | -4.25 | -12.5 | -4.96 | 105% | 94.3% | 2.1 | 3.82
8 | O=C(NCCN1CCOCC1)c1ccc(CS(=O)(=O)c2c(Cl)cccc2Cl)o1 | -0.145 | 5.92 | -0.81 | 110% | 105% | 0.74 | 0.87
9 | CCc1nnc(NC(=O)c2ccc(OC)cc2OC)s1 | 16.6 | 3.21 | -1.32 | 109% | 102% | 1.68 | 2.76
10 | COCCOC(=O)C1=C(C)NC2=C(C(=O)CCC2)C1c1ccc(N(C)C)cc1 (stereo not drawn) | -4.38 | -19.9 | -1.53 | 98.6% | 93.4% | 0.975 | 4.47
11 | CN1CCN(C(=O)C2CCCCC2C(=O)O)CC1 (stereo not drawn) | 0.81 | -12.5 | -1.14 | 99.4% | 99.1% | 2.02 | -0.26
12 | CC(=O)Nc1nnc(SCC(=O)NC(C)(C)C)s1 | -6.89 | 1.67 | -0.33 | 94.8% | 98.8% | 1.88 | 0.36
13 | Cc1cc(NS(=O)(=O)c2ccccc2)c(C)c(Cl)c1O | -8.22 | -15.3 | -4.31 | 1.97% (active) | 3.14% (active) | 2.38 | 6.4
14 | CCC(=O)N1CC2(C)CN(C(=O)CC)CC(C)(C1)C2 | -6.27 | -24.9 | -0.75 | 95.3% | 97% | 1.59 | -0.16
15 | COc1ccccc1N1CSC2=C(C#N)C(c3ccc(SC)cc3)CC(=O)N2C1 (stereo not drawn) | -1.16 | 15.8 | -5.15 | 102% | 94.7% | 1.7 | 3.52
16 | CCOC(=O)c1cnc2nc[nH]n2c1=O | 1.53 | 11.7 | 2.64 | 104% | 103% | 0.33 | -0.24
17 | O=C(c1cc2nc(-c3ccco3)cc(C(F)(F)F)n2n1)N1CCCCCC1 | -9.02 | -9.3 | -3.73 | 86.3% | 83.7% | 0.805 | 3.38
18 | CCOc1ccccc1NC(=O)C1CCC(CNc2c(N3CCOCC3)c(=O)c2=O)CC1 (stereo not drawn) | 0.95 | -1.83 | -0.66 | 108% | 92.7% | 1.43 | 1.18
19 | CCc1ccc(C(=O)NCc2cccs2)s1 | -5.71 | 4.03 | 1.53 | 104% | 97.1% | 0.715 | -1.7
20 | Fc1cccc(Cl)c1CSc1nnnn1-c1ccc2c(c1)OCO2 | 3.1 | 17.6 | -5.87 | 55.7% | 46.4% | 1.1 | 10.2
21 | CC(C)OC(=O)CSc1nnc(-c2ccncc2)n1N | -8.12 | -10.2 | -2.11 | 97.5% | 97.1% | 1.8 | 3.83
22 | CCC1(C(=O)O)NC(c2cc(OC)ccc2O)C2C(=O)N(Cc3ccccc3)C(=O)C21 (stereo not drawn) | 2.51 | -7.93 | -0.32 | 102% | 99.8% | 0.37 | 1.51
23 | C=C(Br)Cn1c(CC(C)C)nc2ccccc21 | 13.3 | -14.3 | -4.96 | 85.1% | 83.7% | 0.265 | 4.37
24 | CCC(=O)Nc1nc2ccc3nc(C)sc3c2s1 | -5.17 | 32.5 | -4.98 | 75.3% | 81.1% | 0.415 | 2.94
